ChEMBL document CHEMBL1137011, “Antagonists of the calcium receptor I. Amino alcohol-based parathyroid hormone secretagogues” (J Med Chem, 2009)
The source made the active and inactive calls. The calls are words filed in the database; no cut-off is given here.

What was measured:
[1] = Antagonist activity at human calcium receptor 1 expressed in HEK293 4.0-7 cells assessed as inhibition of extracellular calcium-induced increase in intracellular calcium level by FLIPR assay; assay type: functional, cell-based
Outline: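 HEK293 cells stably expressing human CaR, seeded 15K cells/well and grown 48 h at 37 °C. Loaded 45 min at 37 °C with Fluo4 (2 µM final) and probenecid (2.5 mM final) in HBSS with 0.75 mM Ca. Compound (top 25 µM final) was added 5 min at room temperature, then EC80 CaCl challenge, with FLIPR fluorescence read for 65 s.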

[2] = target: T1, Extracellular calcium-sensing receptor (Homo sapiens, UniProt P41180); test: Binding affinity to human parathyroid calcium receptor 1 expressed in HEK293 4.0-7 cells by radioligand binding assay; assay type: cell-based
T1 sequence (P41180 whole entry): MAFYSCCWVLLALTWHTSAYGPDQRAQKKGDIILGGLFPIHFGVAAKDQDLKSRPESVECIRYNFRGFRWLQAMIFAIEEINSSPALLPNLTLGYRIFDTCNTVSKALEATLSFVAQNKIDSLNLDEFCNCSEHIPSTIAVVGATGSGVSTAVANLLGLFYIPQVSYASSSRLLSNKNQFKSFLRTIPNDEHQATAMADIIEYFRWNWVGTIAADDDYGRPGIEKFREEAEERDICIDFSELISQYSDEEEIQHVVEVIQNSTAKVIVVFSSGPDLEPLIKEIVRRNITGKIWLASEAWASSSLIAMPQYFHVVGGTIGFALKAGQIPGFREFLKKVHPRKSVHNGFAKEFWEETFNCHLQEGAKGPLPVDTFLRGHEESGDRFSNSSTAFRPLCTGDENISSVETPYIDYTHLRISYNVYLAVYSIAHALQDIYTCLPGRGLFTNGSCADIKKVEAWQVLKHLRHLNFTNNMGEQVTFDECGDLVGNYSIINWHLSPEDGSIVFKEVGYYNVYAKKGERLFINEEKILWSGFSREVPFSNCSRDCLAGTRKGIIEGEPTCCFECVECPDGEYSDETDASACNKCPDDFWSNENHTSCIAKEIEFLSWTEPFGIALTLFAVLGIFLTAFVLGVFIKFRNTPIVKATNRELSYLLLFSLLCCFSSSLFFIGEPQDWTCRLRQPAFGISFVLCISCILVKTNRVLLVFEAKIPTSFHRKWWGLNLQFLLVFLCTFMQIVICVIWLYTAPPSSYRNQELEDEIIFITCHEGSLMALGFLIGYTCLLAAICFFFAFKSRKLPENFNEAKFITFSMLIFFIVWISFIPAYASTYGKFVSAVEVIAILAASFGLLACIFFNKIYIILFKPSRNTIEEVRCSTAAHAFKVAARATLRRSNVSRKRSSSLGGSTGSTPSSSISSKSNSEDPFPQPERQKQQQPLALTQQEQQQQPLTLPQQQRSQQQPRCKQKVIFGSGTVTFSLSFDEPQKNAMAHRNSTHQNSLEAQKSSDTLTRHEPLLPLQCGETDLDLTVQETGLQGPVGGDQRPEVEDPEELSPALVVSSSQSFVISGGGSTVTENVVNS
Outline: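 Membranes from HEK293 4.0-7 cells stably expressing human CaR (4-10 µg) in 50 mM Tris-HCl pH 7.4, 1 mM EDTA, 3 mM MgCl2, 0.1% gelatin, 10% EtOH. Incubated with 2 nM 3H antagonist or 3H calcimimetic ligand for 30 min at 4 °C, then filtered onto PEI-treated GF/C and counted by scintillation. Nonspecific binding taken with 100-fold excess of unlabeled homologous ligand.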

[3] = target: Sodium-dependent dopamine transporter (Homo sapiens, UniProt Q01959); test: Binding affinity to dopamine transporter
[4] = target: Sodium-dependent serotonin transporter (Homo sapiens, UniProt P31645); test: Binding affinity to serotonin transporter
[5] = target: Sodium-dependent noradrenaline transporter (Homo sapiens, UniProt P23975); test: Binding affinity to norepinephrine transporter
Cytochrome P450 2D6 = Cytochrome P450 2D6 (Homo sapiens, UniProt P10635); test: Binding affinity to CYP2D6; assay type: ADME
[6] = target: Voltage-gated inwardly rectifying potassium channel KCNH2 (Homo sapiens, UniProt Q12809); test: Binding affinity to human ERG
[7] = target: Beta-3 adrenergic receptor (Homo sapiens, UniProt P13945); test: Binding affinity to beta3 adrenoceptor
[8] = target: Beta-2 adrenergic receptor (Homo sapiens, UniProt P07550); test: Binding affinity to beta2 adrenoceptor
[9] = target: Beta-1 adrenergic receptor (Homo sapiens, UniProt P08588); test: Binding affinity to beta-1 adrenoceptor
Rattus norvegicus [10] = test: Increase in plasma parathyroid hormone level in normal conscious rat at 10 umol/kg, iv by immunoradiometric assay; assay type: functional, organism-based
Outline: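 Normal conscious rats were given a single iv injection of 10 µmol/kg. Plasma PTH was measured over time by rat PTH(1-34) immunoradiometric assay, n = 6/group, mean ± SE.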

[11] = Oral bioavailability in rat; assay type: ADME, organism-based; conditions: in vivo
Rattus norvegicus [12] = species: Rattus norvegicus; test: Clearance in rat; assay type: ADME, organism-based; conditions: in vivo
[13] = Half life in rat; assay type: ADME, organism-based; conditions: in vivo
[14] = Volume of distribution in rat; assay type: ADME, organism-based; conditions: in vivo
[15] = Increase in parathyroid hormone release in bovine parathyroid cells; assay type: functional, cell-based; conditions: Bos taurus
Rattus norvegicus [16] = test: Increase of new bone formation in ovariectomized postmenopausal osteoporosis Sprague-Dawley rat model at 100 umol/kg, po for 5 weeks; assay type: functional, organism-based
Rattus norvegicus [17] = test: Increase of resorption of old bone in ovariectomized postmenopausal osteoporosis Sprague-Dawley rat model at 100 umol/kg, po for 5 weeks; assay type: functional, organism-based
Rattus norvegicus [18] = test: Effect on net increase in bone mass in ovariectomized postmenopausal osteoporosis Sprague-Dawley rat model at 100 umol/kg, po for 5 weeks; assay type: functional, organism-based
Rattus norvegicus [19] = test: Increase of bone mass in ovariectomized postmenopausal osteoporosis Sprague-Dawley rat model at 5 ug/kg, po for 5 weeks; assay type: functional, organism-based
Rattus norvegicus [20] = test: Increase of bone mass in 17-beta-estradiol-treated ovariectomized postmenopausal osteoporosis Sprague-Dawley rat model at 100 umol/kg, po for 5 weeks; assay type: functional, organism-based
[21] = Tmax in human; assay type: ADME, organism-based; conditions: in vivo
[22] = Clearance in women; assay type: ADME, organism-based; conditions: female, human, in vivo
[23] = Clearance in men; assay type: ADME, organism-based; conditions: male, human, in vivo
[24] = Volume of distribution in human; assay type: ADME, organism-based; conditions: in vivo

Chain of Beta-2 adrenergic receptor (P07550 whole entry): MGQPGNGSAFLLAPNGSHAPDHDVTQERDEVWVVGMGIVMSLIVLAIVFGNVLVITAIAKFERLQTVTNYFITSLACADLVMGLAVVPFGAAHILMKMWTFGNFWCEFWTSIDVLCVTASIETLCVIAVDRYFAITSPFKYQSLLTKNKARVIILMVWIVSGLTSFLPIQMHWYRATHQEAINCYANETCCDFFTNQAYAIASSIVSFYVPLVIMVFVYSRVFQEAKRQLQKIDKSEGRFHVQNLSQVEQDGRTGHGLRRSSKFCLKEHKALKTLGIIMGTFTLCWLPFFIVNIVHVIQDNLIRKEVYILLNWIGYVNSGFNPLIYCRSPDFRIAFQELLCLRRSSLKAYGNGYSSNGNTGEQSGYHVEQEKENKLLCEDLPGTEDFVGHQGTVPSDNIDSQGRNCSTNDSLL
Chain of Sodium-dependent noradrenaline transporter (P23975 whole entry): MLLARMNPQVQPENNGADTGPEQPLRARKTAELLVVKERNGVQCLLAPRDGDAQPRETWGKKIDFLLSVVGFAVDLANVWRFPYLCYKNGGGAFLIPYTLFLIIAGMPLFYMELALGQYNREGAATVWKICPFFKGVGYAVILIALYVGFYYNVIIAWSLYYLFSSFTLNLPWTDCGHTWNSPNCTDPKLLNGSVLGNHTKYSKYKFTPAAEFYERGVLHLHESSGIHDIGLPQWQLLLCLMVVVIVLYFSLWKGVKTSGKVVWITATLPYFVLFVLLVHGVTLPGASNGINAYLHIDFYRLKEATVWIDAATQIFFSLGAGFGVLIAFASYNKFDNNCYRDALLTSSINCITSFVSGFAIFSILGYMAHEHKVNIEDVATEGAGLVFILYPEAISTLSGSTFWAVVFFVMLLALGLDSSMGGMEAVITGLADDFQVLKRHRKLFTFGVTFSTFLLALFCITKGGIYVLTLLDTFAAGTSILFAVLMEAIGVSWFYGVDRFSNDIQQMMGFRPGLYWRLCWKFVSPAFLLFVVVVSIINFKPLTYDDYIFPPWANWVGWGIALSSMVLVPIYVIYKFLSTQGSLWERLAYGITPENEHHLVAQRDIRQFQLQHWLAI
Chain of Sodium-dependent serotonin transporter (P31645 whole entry): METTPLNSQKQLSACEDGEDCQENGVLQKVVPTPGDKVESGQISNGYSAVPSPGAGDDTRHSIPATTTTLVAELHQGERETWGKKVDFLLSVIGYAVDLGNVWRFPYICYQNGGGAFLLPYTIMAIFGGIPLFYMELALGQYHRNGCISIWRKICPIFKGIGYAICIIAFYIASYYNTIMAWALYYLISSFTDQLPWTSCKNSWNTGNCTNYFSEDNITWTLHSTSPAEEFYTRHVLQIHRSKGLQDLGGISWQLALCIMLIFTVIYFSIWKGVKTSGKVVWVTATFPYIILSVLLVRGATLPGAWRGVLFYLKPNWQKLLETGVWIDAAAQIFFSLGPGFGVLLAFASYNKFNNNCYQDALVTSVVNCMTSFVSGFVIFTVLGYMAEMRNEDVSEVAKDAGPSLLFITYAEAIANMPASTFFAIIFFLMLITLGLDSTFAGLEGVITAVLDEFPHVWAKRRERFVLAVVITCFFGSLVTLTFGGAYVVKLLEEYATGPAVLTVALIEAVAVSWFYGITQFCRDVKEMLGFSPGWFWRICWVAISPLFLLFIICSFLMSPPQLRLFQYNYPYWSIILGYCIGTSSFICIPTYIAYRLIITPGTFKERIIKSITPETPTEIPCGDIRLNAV
Chain of Voltage-gated inwardly rectifying potassium channel KCNH2 (Q12809 whole entry): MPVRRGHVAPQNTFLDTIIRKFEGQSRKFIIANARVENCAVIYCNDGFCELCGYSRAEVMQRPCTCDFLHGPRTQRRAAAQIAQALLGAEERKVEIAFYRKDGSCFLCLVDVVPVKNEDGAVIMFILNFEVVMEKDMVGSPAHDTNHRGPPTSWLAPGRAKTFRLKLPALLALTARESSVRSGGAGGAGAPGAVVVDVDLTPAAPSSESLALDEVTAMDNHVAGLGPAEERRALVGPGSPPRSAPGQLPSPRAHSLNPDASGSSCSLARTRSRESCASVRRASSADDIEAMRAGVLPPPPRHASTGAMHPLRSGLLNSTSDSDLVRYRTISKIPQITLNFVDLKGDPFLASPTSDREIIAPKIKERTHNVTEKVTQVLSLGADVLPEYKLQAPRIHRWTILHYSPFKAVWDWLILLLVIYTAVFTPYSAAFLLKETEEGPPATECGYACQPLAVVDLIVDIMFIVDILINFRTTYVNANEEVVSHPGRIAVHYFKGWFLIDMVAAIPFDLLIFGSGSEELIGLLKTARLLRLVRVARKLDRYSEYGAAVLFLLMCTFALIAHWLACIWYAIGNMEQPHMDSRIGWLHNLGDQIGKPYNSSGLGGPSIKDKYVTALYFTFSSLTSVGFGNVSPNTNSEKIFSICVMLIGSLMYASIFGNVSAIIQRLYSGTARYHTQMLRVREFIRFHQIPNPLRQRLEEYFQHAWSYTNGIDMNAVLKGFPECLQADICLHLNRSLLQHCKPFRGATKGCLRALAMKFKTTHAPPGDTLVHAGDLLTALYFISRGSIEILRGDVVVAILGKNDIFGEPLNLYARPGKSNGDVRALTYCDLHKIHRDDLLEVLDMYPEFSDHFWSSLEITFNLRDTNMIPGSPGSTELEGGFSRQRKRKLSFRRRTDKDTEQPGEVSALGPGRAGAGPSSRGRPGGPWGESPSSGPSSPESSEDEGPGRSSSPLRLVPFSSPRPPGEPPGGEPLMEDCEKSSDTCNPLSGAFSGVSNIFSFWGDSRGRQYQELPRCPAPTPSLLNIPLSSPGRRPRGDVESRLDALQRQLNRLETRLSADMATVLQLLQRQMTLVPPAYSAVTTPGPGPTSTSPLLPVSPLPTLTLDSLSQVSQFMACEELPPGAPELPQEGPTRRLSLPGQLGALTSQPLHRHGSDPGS
Chain of Beta-3 adrenergic receptor (P13945 whole entry): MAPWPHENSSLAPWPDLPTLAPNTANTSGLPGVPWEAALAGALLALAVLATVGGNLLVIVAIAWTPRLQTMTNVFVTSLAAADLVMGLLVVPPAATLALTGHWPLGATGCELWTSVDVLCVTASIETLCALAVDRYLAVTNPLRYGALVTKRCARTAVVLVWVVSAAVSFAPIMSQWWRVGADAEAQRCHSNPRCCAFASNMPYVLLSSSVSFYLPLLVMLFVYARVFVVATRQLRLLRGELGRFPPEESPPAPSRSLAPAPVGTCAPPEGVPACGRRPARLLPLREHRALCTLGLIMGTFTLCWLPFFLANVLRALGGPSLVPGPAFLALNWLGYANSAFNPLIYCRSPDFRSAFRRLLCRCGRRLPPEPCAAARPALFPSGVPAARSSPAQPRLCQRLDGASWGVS
Chain of Sodium-dependent dopamine transporter (Q01959 whole entry): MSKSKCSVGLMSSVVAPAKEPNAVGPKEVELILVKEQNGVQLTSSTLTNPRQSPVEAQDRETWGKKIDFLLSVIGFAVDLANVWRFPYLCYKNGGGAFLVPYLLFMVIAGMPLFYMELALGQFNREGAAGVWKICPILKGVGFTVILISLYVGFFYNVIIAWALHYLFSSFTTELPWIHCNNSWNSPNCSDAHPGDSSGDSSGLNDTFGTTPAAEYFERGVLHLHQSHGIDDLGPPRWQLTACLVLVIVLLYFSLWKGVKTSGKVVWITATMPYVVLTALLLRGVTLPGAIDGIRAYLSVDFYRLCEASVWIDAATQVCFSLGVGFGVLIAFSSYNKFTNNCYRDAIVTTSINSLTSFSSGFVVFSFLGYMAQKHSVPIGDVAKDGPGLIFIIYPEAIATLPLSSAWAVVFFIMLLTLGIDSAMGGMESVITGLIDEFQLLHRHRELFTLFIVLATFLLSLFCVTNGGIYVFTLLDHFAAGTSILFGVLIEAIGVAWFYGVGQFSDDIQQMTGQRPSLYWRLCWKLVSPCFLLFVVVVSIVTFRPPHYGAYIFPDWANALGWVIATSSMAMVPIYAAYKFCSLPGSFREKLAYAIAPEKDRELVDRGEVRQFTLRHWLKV
Chain of Cytochrome P450 2D6 (P10635 whole entry): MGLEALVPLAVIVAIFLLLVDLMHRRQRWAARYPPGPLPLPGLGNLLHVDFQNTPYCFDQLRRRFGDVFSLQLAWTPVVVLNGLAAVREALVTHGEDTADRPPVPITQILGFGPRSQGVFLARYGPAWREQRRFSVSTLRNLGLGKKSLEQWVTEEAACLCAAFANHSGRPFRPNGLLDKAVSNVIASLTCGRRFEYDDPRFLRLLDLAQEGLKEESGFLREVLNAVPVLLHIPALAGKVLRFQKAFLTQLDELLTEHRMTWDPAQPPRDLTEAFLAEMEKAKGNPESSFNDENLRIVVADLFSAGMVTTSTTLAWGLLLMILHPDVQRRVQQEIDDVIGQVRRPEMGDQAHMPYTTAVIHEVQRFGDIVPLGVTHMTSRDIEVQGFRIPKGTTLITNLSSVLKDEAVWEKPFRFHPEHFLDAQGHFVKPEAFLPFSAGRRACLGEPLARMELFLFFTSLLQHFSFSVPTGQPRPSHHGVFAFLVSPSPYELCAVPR
Chain of Beta-1 adrenergic receptor (P08588 whole entry): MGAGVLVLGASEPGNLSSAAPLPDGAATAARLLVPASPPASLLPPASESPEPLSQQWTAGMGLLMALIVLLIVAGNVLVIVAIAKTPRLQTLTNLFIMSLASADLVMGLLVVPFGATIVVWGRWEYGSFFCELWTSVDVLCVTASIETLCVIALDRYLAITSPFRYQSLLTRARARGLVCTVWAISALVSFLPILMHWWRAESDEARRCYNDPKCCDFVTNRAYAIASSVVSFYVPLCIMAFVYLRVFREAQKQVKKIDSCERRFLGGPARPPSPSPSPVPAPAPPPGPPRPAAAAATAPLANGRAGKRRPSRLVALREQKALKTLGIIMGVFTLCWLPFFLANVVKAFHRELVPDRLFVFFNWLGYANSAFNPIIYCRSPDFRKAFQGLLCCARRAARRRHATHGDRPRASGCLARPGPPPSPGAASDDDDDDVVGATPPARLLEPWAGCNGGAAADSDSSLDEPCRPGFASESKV

SMILES: COc1ccc(CC(C)(C)NCC(O)COc2cccc(Cl)c2C#N)cc1 (racemic)
- IC50 [1]: 38 nM
- IC50 [2]: 70 nM
- IC50 [3]: 1100 nM
- IC50 [4]: 34 nM
- IC50 [5]: 1000 nM
- IC50 (Cytochrome P450 2D6): 76 nM
- IC50 [6]: 3600 nM
- EC50 [7]: Not Active
- IC50 [8]: 23 nM
- EC50 [9]: Not Active

SMILES: COc1ccc(CC(C)(C)N(C)CC(O)COc2cccc(Cl)c2Cl)cc1 (racemic)
- IC50 [1]: > 3000 nM
- IC50 [2]: 2300 nM

SMILES: COc1ccc(CC(C)(C)NCC(O)COc2ccc3ccccc3c2)cc1 (racemic)
- IC50 [1]: 1400 nM
- IC50 [2]: 1300 nM

SMILES: COc1ccc(CC(C)(C)NCC(O)COC(C)C)cc1 (racemic)
- IC50 [1]: 6400 nM
- IC50 [2]: 10000 nM

SMILES: COc1ccc(CC(C)(C)NCC(O)COc2ccccc2)cc1 (racemic)
- IC50 [1]: 2300 nM
- IC50 [2]: 2300 nM

SMILES: COc1ccc(C(C)(C)NCC(O)COc2ccccc2)cc1 (racemic)
- IC50 [1]: > 100000 nM
- IC50 [2]: > 10000 nM

SMILES: COc1ccc(CC(C)(C)NCC(O)COc2cccc(Cl)c2)cc1 (racemic)
- IC50 [1]: 470 nM
- IC50 [2]: 1000 nM

SMILES: COc1ccc(CC(C)NCC(O)COc2ccccc2)cc1 (racemic)
- IC50 [1]: > 100000 nM
- IC50 [2]: > 10000 nM

SMILES: CC(C)(Cc1ccc2ccccc2c1)NC[C@@H](O)COc1cccc(Cl)c1C#N.Cl
- IC50 [1]: 43 nM
- IC50 [2]: 3 nM
- IC50 [3]: 200 nM
- IC50 [4]: 2 nM
- IC50 [5]: 200 nM
- IC50 (Cytochrome P450 2D6): 45 nM
- IC50 [6]: 3000 nM
- Activity (Rattus norvegicus [10]): Active
- bioavailability [11]: 11%
- clearance (Rattus norvegicus [12]): 74 mL/min/kg
- half-life [13]: 2 h
- Vd [14]: 11 L/kg
- EC50 [15]: 41 nM
- Activity (Rattus norvegicus [16]): Active
- Activity (Rattus norvegicus [17]): Active
- Activity (Rattus norvegicus [18]): Active
- Activity (Rattus norvegicus [19]): Active
- Activity (Rattus norvegicus [20]): Active
- EC50 [7]: Not Active
- IC50 [8]: 4300 nM
- EC50 [9]: Not Active

SMILES: COc1ccc(CCC(C)(C)NCC(O)COc2ccccc2)cc1 (racemic)
- IC50 [1]: 13000 nM
- IC50 [2]: 2780 nM

SMILES: COc1ccc(CC(C)(C)NC[C@@H](O)COc2cccc(Cl)c2Cl)cc1
- IC50 [1]: 38 nM
- IC50 [2]: 68 nM
- EC50 [7]: Not Active
- IC50 [8]: 300 nM

SMILES: COc1ccc(CC(C)(C)NCC(COc2cccc(Cl)c2Cl)OC)cc1 (racemic)
- IC50 [1]: > 3000 nM
- IC50 [2]: 950 nM

SMILES: COc1ccc(CCNCC(O)COc2ccccc2)cc1 (racemic)
- IC50 [1]: > 100000 nM
- IC50 [2]: > 10000 nM

SMILES: CCCCOCC(O)CNC(C)(C)Cc1ccc(OC)cc1 (racemic)
- IC50 [1]: 2200 nM
- IC50 [2]: 3200 nM

SMILES: COc1ccc(CC(C)(C)NCC(O)COc2ccccc2Cl)cc1 (racemic)
- IC50 [1]: 490 nM
- IC50 [2]: 1000 nM

SMILES: COc1ccc(CC(C)(C)NCC(O)COc2cccc(Cl)c2Cl)cc1 (racemic)
- IC50 [1]: 45 nM
- IC50 [2]: 200 nM
- EC50 ([7]; read-out: EC50): 200 nM
- IC50 [8]: 21 nM

SMILES: CC(C)(Cc1ccccc1)NCC(O)COc1ccccc1 (racemic)
- IC50 [1]: 2300 nM

SMILES: COc1ccc(CC(C)(C)NC[C@H](O)COc2cccc3[nH]c(=O)[nH]c23)cc1
- IC50 [1]: 11000 nM
- IC50 [2]: 31800 nM
- IC50 [3]: 1200 nM
- IC50 [4]: 61 nM
- IC50 [5]: 600 nM
- IC50 (Cytochrome P450 2D6): 1260 nM
- IC50 [6]: 11800 nM
- EC50 ([7]; read-out: EC50): 7 nM
- IC50 [8]: 1.3 nM
- EC50 ([9]; read-out: EC50): 3 nM

SMILES: CC[C@H](C)[C@H](NC(=O)[C@H](CCC(=O)O)NC(=O)[C@H](CO)NC(=O)[C@@H](NC(=O)[C@@H](N)CO)C(C)C)C(=O)N[C@@H](CCC(N)=O)C(=O)N[C@@H](CC(C)C)C(=O)N[C@@H](CCSC)C(=O)N[C@@H](Cc1cnc[nH]1)C(=O)N[C@@H](CC(N)=O)C(=O)N[C@@H](CC(C)C)C(=O)NCC(=O)N[C@@H](CCCCN)C(=O)N[C@@H](Cc1cnc[nH]1)C(=O)N[C@@H](CC(C)C)C(=O)N[C@@H](CC(N)=O)C(=O)N[C@@H](CO)C(=O)N[C@@H](CCSC)C(=O)N[C@@H](CCC(=O)O)C(=O)N[C@@H](CCCN=C(N)N)C(=O)N[C@H](C(=O)N[C@@H](CCC(=O)O)C(=O)N[C@@H](Cc1c[nH]c2ccccc12)C(=O)N[C@@H](CC(C)C)C(=O)N[C@@H](CCCN=C(N)N)C(=O)N[C@@H](CCCCN)C(=O)N[C@@H](CCCCN)C(=O)N[C@@H](CC(C)C)C(=O)N[C@@H](CCC(N)=O)C(=O)N[C@@H](CC(=O)O)C(=O)N[C@H](C(=O)N[C@@H](Cc1cnc[nH]1)C(=O)N[C@@H](CC(N)=O)C(=O)N[C@@H](Cc1ccccc1)C(=O)O)C(C)C)C(C)C [TERIPARATIDE]
- Tmax [21]: ≤ 0.5 h
- clearance [22]: 1030 mL/min
- clearance [23]: 1570 mL/min
- Vd [24]: 0.12 L/kg

SMILES: COc1ccc(CC(C)(C)NCC(O)COc2ccccc2C#N)cc1 (racemic)
- IC50 [1]: 45 nM
- IC50 [2]: 140 nM
- IC50 [3]: 300 nM
- IC50 [4]: 21 nM
- IC50 [5]: 300 nM
- IC50 (Cytochrome P450 2D6): 36 nM
- EC50 ([7]; read-out: EC50): 20 nM
- IC50 [8]: 21 nM
- EC50 [9]: Not Active

SMILES: CCCOCC(O)CNC(C)(C)Cc1ccc(OC)cc1 (racemic)
- IC50 [1]: 16000 nM
- IC50 [2]: 7000 nM

SMILES: COc1ccc(CC(C)(C)NCCCOc2cccc(Cl)c2Cl)cc1
- IC50 [1]: 2500 nM
- IC50 [2]: 930 nM

SMILES: COc1ccc(CC(C)(C)NC[C@H](O)COc2cccc(Cl)c2Cl)cc1
- IC50 [1]: 340 nM
- IC50 [2]: 300 nM
- EC50 ([7]; read-out: EC50): 200 nM
- IC50 [8]: 1 nM

SMILES: COc1ccc(CC(C)(C)NCC(O)COc2ccccc2OC)cc1 (racemic)
- IC50 [1]: 15600 nM
- IC50 [2]: 3500 nM

SMILES: COc1ccc(C(C)(C)CNCC(O)COc2ccccc2)cc1 (racemic)
- IC50 [1]: > 100000 nM
- IC50 [2]: > 10000 nM
